Experimental data as given in ChEMBL document CHEMBL5661979, “Pharmacological inhibition of BMK1 suppresses tumor growth through promyelocytic leukemia protein” (Cancer Cell, 2010).
Calls of active or inactive are those of the source. The calls are words filed in the database; no cut-off is given here.

Key:
[1] = target: DNA-dependent protein kinase catalytic subunit (Homo sapiens, UniProt P78527); experiment: Inhibition of PRKDC in human HeLa cells lysate at 50 uM pre incubated for 15 mins followed by ADP acyl phosphate probe addition and measured after 10 mins by LC-MS/MS analysis relative to control; format: subcellular; conditions: time 25.0 min
[2] = target: Phosphatidylinositol 3-kinase catalytic subunit type 3 (Homo sapiens, UniProt Q8NEB9); experiment: Inhibition of PIK3C3 in human HeLa cells lysate at 50 uM pre incubated for 15 mins followed by ATP acyl phosphate probe addition and measured after 10 mins by LC-MS/MS analysis relative to control; format: subcellular; conditions: time 25.0 min
[3] = Inhibition of MST4/YSK1 in human HeLa cells lysate pre incubated for 15 mins followed by ADP acyl phosphate probe addition and measured after 10 mins by LC-MS/MS analysis; format: subcellular
[4] = target: Ribosomal protein S6 kinase alpha-5 (Homo sapiens, UniProt O75582); experiment: Inhibition of MSK1 domain 1 in human HeLa cells lysate at 2 uM pre incubated for 15 mins followed by ADP acyl phosphate probe addition and measured after 10 mins by LC-MS/MS analysis relative to control; format: subcellular; conditions: time 25.0 min
[5] = target: T1, Serine/threonine-protein kinase Sgk3 (Homo sapiens) (UniProt Q96BR1); experiment: Inhibition of SGK3 in human HeLa cells lysate at 10 uM pre incubated for 15 mins followed by ADP acyl phosphate probe addition and measured after 10 mins by LC-MS/MS analysis relative to control; format: subcellular; conditions: time 25.0 min
T1 sequence (whole entry): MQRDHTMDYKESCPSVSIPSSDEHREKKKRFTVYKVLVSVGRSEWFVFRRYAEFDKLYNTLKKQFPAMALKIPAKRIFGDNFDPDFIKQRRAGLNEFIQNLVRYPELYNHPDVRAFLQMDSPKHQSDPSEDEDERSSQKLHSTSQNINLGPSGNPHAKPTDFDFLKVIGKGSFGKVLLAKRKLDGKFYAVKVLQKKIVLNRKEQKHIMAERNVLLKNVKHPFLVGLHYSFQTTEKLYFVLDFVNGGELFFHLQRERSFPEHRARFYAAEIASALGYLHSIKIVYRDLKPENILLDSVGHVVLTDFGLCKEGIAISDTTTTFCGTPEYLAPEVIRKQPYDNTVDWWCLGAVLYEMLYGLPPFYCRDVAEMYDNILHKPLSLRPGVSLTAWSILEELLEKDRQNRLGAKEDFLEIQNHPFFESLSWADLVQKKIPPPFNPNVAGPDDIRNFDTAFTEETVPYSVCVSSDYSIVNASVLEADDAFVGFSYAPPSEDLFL

[6] = target: Mitogen-activated protein kinase kinase kinase 1 (Homo sapiens, UniProt Q13233); experiment: Inhibition of MAP3K1 in human HeLa cells lysate pre incubated for 15 mins followed by ADP acyl phosphate probe addition and measured after 10 mins by LC-MS/MS analysis; format: subcellular
HeLa = experiment: Antitumor activity against human HeLa cells xenografted in NOD/SCID mouse assessed as reduction tumor growth at 50 mg/kg, ip administered on day 7 post implantation measured after 28 days; format: functional, organism-based; conditions: time 21.0 day
Outline: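 HeLa cells (5×10^5, in DMEM) were injected s.c. into the right flank of 6-week-old Nod/Scid mice on day 0. Dosing was 50 mg/kg i.p. twice daily, starting on day 1, 7 or 14 and continuing to day 28; controls received carrier. 6 mice per treated group. Tumors were measured every 2–3 days.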

[7] = target: Tyrosine-protein kinase JAK1 (Homo sapiens, UniProt P23458); experiment: Inhibition of JAK1 domain 2 in human HeLa cells lysate at 2 uM pre incubated for 15 mins followed by ATP acyl phosphate probe addition and measured after 10 mins by LC-MS/MS analysis relative to control; format: subcellular; conditions: time 25.0 min
Activated CDC42 kinase 1 = Activated CDC42 kinase 1 (Homo sapiens, UniProt Q07912); experiment: Inhibition of ACK1 in human HeLa cells lysate at 2 uM pre incubated for 15 mins followed by ADP acyl phosphate probe addition and measured after 10 mins by LC-MS/MS analysis relative to control; format: subcellular; conditions: time 25.0 min
Outline: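 HeLa cell lysates (5 mg/mL total protein) were preincubated with inhibitor at 0, 0.8, 2, 10 or 50 μM for 15 min. ATP or ADP acylphosphate probe was then added (5 μM final) for 10 min, and reactions were stopped with urea. Up to four fragment ions per kinase probe-peptide were quantified by targeted MS. % inhibition was taken relative to untreated lysate. Run in duplicate.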

[8] = target: T2, Phosphatidylinositol 5-phosphate 4-kinase type-2 gamma (Homo sapiens) (UniProt Q8TBX8); experiment: Inhibition of PIP5K2C LIP1 site in human HeLa cells lysate at 10 uM pre incubated for 15 mins followed by ATP acyl phosphate probe addition and measured after 10 mins by LC-MS/MS analysis relative to control; format: subcellular; conditions: time 25.0 min
T2 sequence (whole entry): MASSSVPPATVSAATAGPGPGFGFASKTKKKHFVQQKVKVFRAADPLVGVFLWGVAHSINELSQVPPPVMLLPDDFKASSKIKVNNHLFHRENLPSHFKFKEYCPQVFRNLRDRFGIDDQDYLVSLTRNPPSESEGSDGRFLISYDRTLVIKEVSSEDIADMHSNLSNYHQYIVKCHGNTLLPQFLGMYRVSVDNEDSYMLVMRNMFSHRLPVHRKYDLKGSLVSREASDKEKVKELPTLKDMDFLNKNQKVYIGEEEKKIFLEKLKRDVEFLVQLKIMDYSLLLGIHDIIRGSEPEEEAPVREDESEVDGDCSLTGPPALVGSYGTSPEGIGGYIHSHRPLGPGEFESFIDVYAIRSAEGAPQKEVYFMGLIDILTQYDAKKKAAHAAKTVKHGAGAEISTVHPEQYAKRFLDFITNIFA

[9] = target: MAP/microtubule affinity-regulating kinase 3 (Homo sapiens, UniProt P27448); experiment: Inhibition of MARK3 in human HeLa cells lysate at 10 uM pre incubated for 15 mins followed by ADP acyl phosphate probe addition and measured after 10 mins by LC-MS/MS analysis relative to control; format: subcellular; conditions: time 25.0 min
[10] = target: Tyrosine-protein kinase receptor UFO (Homo sapiens) (UniProt P30530); experiment: Inhibition of AXL in human HeLa cells lysate at 2 uM pre incubated for 15 mins followed by ADP acyl phosphate probe addition and measured after 10 mins by LC-MS/MS analysis relative to control; format: subcellular; conditions: time 25.0 min
Outline: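 KiNativ-type profiling in HeLa lysate (5 mg/mL total protein). Lysate preincubated 15 min with inhibitor at 50, 10, 2, 0.8 or 0 μM, then ATP or ADP acylphosphate probe added (5 μM final) for 10 min. Reaction stopped with urea and analysed by targeted MS, using up to four fragment ions per kinase peptide-probe conjugate. % inhibition calculated against untreated lysate. Duplicate reactions.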

Chain of Mitogen-activated protein kinase kinase kinase 1 (Q13233 whole entry): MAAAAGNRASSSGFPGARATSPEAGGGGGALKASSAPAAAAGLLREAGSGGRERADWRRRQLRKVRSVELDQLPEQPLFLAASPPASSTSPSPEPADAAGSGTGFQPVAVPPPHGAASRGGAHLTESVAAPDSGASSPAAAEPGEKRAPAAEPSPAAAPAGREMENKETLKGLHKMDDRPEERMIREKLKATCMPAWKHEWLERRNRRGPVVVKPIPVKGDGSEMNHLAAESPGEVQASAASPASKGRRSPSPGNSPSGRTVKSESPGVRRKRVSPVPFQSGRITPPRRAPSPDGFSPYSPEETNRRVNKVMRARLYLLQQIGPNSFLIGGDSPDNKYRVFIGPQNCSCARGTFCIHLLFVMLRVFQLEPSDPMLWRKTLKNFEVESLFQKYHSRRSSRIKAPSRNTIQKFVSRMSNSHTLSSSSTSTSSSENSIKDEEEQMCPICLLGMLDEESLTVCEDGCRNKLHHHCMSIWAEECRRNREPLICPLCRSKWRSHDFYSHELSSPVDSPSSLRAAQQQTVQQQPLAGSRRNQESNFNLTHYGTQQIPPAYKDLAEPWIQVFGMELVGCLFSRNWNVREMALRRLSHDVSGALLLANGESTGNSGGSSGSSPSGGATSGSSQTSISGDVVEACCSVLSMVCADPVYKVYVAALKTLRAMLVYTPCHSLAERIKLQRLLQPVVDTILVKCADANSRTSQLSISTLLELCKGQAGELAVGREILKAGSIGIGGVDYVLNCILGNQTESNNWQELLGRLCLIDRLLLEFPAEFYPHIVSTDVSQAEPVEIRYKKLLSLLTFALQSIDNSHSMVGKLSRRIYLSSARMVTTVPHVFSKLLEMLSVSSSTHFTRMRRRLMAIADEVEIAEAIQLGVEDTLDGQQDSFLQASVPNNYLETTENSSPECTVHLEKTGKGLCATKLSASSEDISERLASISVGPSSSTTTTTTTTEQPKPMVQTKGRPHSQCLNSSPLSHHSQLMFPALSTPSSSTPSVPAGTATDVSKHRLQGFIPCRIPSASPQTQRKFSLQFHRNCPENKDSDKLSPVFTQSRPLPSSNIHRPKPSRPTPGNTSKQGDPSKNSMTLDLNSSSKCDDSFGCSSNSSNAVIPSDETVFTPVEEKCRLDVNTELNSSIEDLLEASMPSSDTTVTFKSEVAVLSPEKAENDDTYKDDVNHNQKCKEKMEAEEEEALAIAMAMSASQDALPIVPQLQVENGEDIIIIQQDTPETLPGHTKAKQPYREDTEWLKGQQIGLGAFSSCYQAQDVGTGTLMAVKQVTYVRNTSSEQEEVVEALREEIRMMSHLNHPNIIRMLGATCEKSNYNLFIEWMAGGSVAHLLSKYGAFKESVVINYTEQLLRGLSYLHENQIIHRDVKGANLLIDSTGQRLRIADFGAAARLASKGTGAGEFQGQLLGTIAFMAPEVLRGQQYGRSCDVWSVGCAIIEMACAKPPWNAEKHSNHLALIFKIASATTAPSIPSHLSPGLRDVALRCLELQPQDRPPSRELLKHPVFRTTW
Chain of Tyrosine-protein kinase receptor UFO (Homo sapiens) (P30530 whole entry, the tested form may be a part): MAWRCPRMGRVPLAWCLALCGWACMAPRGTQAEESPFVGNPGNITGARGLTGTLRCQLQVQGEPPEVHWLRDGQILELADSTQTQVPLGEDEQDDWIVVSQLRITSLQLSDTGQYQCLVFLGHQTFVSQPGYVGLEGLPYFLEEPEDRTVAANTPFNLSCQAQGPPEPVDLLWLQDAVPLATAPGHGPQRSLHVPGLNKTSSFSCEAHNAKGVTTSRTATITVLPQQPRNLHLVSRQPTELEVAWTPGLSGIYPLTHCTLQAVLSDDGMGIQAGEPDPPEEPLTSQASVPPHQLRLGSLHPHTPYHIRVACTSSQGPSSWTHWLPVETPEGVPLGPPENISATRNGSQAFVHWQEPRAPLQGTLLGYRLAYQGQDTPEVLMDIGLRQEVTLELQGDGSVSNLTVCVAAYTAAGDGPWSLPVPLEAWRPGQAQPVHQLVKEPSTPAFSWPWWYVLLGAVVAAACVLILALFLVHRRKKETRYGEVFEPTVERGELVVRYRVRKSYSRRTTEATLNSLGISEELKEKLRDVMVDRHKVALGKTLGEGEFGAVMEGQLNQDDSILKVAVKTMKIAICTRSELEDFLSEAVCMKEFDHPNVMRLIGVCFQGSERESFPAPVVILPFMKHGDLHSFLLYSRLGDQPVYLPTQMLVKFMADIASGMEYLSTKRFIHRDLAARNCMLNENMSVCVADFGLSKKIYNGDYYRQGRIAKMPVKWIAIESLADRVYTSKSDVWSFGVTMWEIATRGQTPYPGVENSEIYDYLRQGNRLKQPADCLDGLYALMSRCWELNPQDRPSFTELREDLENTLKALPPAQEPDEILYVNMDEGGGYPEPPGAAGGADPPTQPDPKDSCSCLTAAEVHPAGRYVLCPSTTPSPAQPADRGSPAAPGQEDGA
Chain of Activated CDC42 kinase 1 (Q07912 whole entry, looked up, the tested form may be a part): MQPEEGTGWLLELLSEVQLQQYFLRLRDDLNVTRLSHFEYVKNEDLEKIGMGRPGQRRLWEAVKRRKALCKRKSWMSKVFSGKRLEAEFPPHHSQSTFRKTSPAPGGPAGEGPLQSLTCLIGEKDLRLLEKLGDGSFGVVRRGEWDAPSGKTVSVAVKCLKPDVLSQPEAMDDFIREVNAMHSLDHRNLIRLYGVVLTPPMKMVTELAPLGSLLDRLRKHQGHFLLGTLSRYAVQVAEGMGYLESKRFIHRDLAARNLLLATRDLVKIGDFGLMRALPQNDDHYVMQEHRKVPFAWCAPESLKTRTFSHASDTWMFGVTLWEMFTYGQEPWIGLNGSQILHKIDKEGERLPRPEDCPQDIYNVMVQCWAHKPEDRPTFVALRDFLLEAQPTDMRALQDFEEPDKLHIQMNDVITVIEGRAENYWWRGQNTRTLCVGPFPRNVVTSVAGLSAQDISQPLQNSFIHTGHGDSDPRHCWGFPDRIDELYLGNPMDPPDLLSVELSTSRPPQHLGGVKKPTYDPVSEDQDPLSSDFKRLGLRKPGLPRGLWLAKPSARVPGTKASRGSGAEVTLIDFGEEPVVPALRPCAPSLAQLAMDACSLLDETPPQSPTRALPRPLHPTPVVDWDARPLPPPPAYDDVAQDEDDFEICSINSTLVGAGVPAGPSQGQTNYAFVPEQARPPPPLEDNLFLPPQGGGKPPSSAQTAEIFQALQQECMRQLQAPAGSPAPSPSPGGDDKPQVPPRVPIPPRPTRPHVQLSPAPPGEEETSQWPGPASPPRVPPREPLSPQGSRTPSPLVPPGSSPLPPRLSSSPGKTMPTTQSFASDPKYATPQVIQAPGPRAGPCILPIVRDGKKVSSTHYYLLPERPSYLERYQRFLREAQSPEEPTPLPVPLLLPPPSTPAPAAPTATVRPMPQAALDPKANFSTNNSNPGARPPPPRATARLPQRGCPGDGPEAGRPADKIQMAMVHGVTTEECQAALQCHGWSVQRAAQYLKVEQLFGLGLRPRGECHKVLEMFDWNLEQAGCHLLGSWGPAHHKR
Chain of Phosphatidylinositol 3-kinase catalytic subunit type 3 (Q8NEB9 whole entry): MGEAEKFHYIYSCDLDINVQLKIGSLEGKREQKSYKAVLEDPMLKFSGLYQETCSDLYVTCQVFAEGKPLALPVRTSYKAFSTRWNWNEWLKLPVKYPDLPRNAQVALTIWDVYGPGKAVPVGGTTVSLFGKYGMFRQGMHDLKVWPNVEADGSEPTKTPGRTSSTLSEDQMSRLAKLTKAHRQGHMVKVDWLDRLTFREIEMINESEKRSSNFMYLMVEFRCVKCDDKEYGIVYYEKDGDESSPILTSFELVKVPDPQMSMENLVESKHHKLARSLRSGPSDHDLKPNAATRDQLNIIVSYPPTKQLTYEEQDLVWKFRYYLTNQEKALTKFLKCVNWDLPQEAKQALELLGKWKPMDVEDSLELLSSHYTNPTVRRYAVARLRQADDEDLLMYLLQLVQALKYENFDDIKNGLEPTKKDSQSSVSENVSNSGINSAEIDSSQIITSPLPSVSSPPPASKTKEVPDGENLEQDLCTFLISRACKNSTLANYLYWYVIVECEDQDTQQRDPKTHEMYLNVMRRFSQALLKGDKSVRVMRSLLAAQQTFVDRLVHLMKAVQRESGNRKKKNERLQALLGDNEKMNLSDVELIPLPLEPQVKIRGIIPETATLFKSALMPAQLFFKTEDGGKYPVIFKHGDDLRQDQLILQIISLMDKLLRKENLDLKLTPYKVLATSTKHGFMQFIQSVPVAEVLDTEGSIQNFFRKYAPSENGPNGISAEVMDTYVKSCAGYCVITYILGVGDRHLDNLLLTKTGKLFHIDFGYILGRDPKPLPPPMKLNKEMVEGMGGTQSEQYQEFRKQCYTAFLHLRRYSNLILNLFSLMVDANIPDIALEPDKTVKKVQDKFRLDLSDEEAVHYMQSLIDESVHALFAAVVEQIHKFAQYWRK
Chain of MAP/microtubule affinity-regulating kinase 3 (P27448 whole entry, looked up): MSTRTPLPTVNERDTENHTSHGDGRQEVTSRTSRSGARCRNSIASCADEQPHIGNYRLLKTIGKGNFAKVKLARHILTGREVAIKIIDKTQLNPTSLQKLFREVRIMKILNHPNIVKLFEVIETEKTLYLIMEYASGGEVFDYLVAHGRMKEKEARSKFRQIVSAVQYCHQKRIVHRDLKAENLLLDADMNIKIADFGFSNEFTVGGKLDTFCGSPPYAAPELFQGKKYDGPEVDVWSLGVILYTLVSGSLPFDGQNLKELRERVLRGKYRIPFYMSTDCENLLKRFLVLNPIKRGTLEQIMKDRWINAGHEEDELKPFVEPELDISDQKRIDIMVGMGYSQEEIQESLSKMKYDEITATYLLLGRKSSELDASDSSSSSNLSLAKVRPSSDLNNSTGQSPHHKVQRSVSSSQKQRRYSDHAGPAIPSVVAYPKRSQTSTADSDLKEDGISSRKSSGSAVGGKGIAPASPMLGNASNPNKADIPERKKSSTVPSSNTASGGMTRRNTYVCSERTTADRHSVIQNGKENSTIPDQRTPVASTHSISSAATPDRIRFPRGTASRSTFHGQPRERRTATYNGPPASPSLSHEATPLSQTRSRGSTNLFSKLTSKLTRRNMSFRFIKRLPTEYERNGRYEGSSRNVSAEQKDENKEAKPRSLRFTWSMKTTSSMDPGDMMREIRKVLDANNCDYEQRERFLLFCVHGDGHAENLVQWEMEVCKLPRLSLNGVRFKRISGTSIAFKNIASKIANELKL

CCOc1cc(N2CCC(O)CC2)ccc1Nc1ncc2c(n1)N(C)c1ccccc1C(=O)N2C
inhibition [1]: 2.9% | inhibition [2]: 19.3% | IC50 [3]: > 50 µM | inhibition [4]: 21.5% | inhibition [5]: -0.3% | IC50 [6]: > 50 µM | Activity (HeLa): Active | inhibition [7]: 9.7% | inhibition (Activated CDC42 kinase 1): 24.4% | inhibition [8]: -1.3% | inhibition [9]: 4.8% | inhibition [10]: 13.1%
